Test results published in ChEMBL document CHEMBL4513216, “Probing the Open Global Health Chemical Diversity Library for Multistage-Active Starting Points for Next-Generation Antimalarials” (ACS Infect Dis, 2020).

Test: Toxicity liver stage against HepG2, at 10uM
Format: cell-based
Design: test concentration 10 uM, cell line HepG2-A16-CD81EGFP
Settings: human, HepG2-A16-CD81EGFP cells; read-out: INHIBITION
Summary of the method: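 Uninfected HepG2-A16-CD81EGFP cells, 3 × 10^3 per well, 1536-well, plated on prespotted compound at 10 μM final, parasite-free screening media added to match infected plates; puromycin 10 μM positive, DMSO 0.5% negative; run in parallel with 48 h PbLuc assay at 37 °C, 5% CO2; viability by CellTiter-Glo luminescence, normalized to controls.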

SMILES | cytotoxicity at 10 µM
COCc1cc(C[C@@H]2CC[C@H](O)[C@@H](CN(CC(C)C)CC(C)C)O2)no1 | 0.169%
O=C(c1cccnc1)N1C[C@@H]2OCC(=O)N(Cc3cccnc3)[C@@H]2C1 | 2.08%
CC(=O)N1CCC(N2CCN3C(=O)N(Cc4ccccn4)C[C@H]3C2)CC1 | 2.26%
O=C(O)CN(C(=O)c1ccccc1)[C@H]1C[C@H]2CCOC[C@H]2C1 | -1.03%
COCCn1/c(=N\C(=O)CN(C)S(C)(=O)=O)sc2cc(Cl)ccc21 | -13.7%
COCC(=O)NCC1CCN(Cc2ccsc2)CC1 | -3.88%
O=S(=O)(c1ccccc1Cl)N1CCC2(CC1)OCCS2 | -4.84%
CC1(C)OCC2(CO1)CN(C(=O)c1cccc3ccccc13)C2 | -7.81%
COC(=O)N1CCc2ccccc2C1C(=O)NCC(F)(F)F (centres undefined) | -2.96%
O=C(Nc1cc(N2CCOCC2)ncn1)c1cnccn1 | -3.45%
O=C1CCSCC(C(=O)N2CCC3(CC2)OCCO3)N1 (centres undefined) | 0.595%
CCc1c(C)nc2n(c1=O)CC(C(=O)Nc1sccc1C(=O)OC)CS2 (centres undefined) | 3.24%
Cn1nc(CNC(=O)c2ccc(OC(F)(F)F)cc2)c2c1CCOC2 | 7.03%
CC(=O)N1C[C@@H]2C(=O)N(C)C3(CCN(C(=O)C(C)C)CC3)[C@@H]2C1 | 0.434%
Cc1nnc([C@H]2C[C@@H]3CCN(C(=O)C4CCOCC4)C[C@H]3O2)[nH]1 | 16.5%
COc1ccc(CC(=O)N2CC[C@@H]3NC(=O)CC[C@@H]32)cc1 | -1.89%
O=C(c1c2c(N3CCOCC3)ncnc2n2ccccc12)N1CCCC1 | -1.52%
O=C(Cn1ccc2ccc(Cl)cc21)NCc1ccc(C(=O)O)cc1 | 7.91%
O=C(CCn1ccc2ccc(Br)cc21)/N=c1\[nH]nc(C2CCCO2)s1 (centres undefined) | -9.46%
CC(C)n1[nH]c(=O)c2c1NC(=O)CC2c1cccc(Br)c1 (centres undefined) | 5.28%
CCc1c(C)nc2n(c1=O)CC(C(=O)Nc1ccccc1F)CS2 (centres undefined) | 1.57%
COCC1CN(Cc2ccc(C)o2)Cc2ncn(CC3CC3)c21 (centres undefined) | -11%

SMILES | cytotoxicity at 10 µM
CCOC(=O)N1CCN(C(=O)c2cc(-c3ccc(Cl)cc3Cl)on2)CC1 | 2.42%
O=C1CNc2ncnc(Nc3cnn(Cc4cccc(F)c4)c3)c2N1 | 4.67%
Cc1nn(C)c2c(NCc3ccncc3)nc(C3CC3)nc12 | -4.17%
CCc1cc(=O)[nH]c(NC2CCN(S(=O)(=O)c3ccccc3)CC2)n1 | -5.49%
CS(=O)(=O)N[C@@H]1CN(Cc2ccc3ccccc3c2)C[C@H]1O | -2.92%
CC(=O)N1CCC(c2cncc(N3CCCC(O)C3)n2)CC1 (centres undefined) | -1.47%
Cc1csc(C(Cc2ccsc2)NC(=O)c2cc(=O)n(C)c(=O)n2C)n1 (centres undefined) | -12.3%
Cc1ccccc1CC(=O)N1C[C@@H](O)[C@H](N2CCN(C)CC2)C1 | -4.29%
O=C(O)C1CN(c2cccc(F)c2)CCO1 (centres undefined) | -25.2%
O=C(O)C1CN(c2cccc(Cl)c2)CCO1 (centres undefined) | -12.4%
Cc1nc2ccccn2c1CC(=O)N[C@@H]1CC[C@@H](N2CCCC2)[C@@H]1O | -12.4%
Cc1cnc(C(=O)N2Cc3ccccc3OC3(CCOCC3)C2)cn1 | -1.54%
Cc1ncc(CN2CCOC(c3ccc(-c4cnn(C)c4)cn3)C2)s1 (centres undefined) | -23%
CCC(=O)N1CCC(c2cc(Nc3ncccn3)nc(C)n2)C1 (centres undefined) | -24%
O=C(Cn1ccnc1)N1C[C@@H]2CC[C@H](Oc3ccccc3F)[C@@H]2C1 | -28.9%
CN1CCC(c2cccc(CCC(=O)NCC(N)=O)n2)CC1 | -20.1%
O=S(=O)(CCOc1ccc(F)cc1)Nc1cnn(CC(F)F)c1 | -4.87%
CC(C)c1cc(C(=O)N(c2ccc(F)cn2)C2CCOCC2)on1 | -9.01%
N#Cc1ccc(CS(=O)(=O)NC(=O)c2ccc(C#N)cc2)cc1 | 5.47%
O=C(Nc1ccccc1-c1ccccc1)NC1CCC2(C1)OCCO2 (centres undefined) | 8.84%
O=C(NCCN1CCCCCC1)c1cccc(Cl)c1Cl | 5.8%
CCOc1cc(F)ccc1NC1CCN(CC(F)(F)F)C1=O (centres undefined) | -0.302%

SMILES | cytotoxicity at 10 µM
O=C(NCCO)Nc1ccc(Cl)cc1-n1cccc1 | 7.82%
COCC(=O)N(CCC(=O)OC)CC1CCCO1 (centres undefined) | 1.74%
Cn1nc2c(cc1=O)CN(Cc1nc(-c3ccoc3)no1)CC2 | 7.72%
O=C(NCC(=O)N1CCCC1Cc1cccc(F)c1)c1ccccn1 (centres undefined) | -8.51%
N#Cc1ccc(C(=O)N(C2CC2)C2CC(=O)NC2=O)cc1 (centres undefined) | -4.64%
O=C(NCCNc1cnccn1)N1CC=C(c2ccc(O)cc2)CC1 | 18.6%
CS(=O)(=O)NCCNC(=O)NC1(c2ccc(Cl)cc2)CCC1 | -2.48%
N#Cc1ccc(SCCCO)c(F)c1 | 5.11%
COc1ccc(C(CO)NC(=O)Nc2cccc(C(C)=O)c2)cc1 (centres undefined) | 3.43%
N#Cc1cccc(OCCN2CCCC(c3noc(C4CC4)n3)C2)c1 (centres undefined) | -0.276%
COc1ccnc(N2CCN(C(=O)c3cscn3)CC2)n1 | 0.883%
CN(Cc1noc(C2CC2)n1)CC1CCN(CCO)CC1 | -3.96%
Cc1nc2n(n1)CC(Nc1nc(-c3ccccc3)no1)CC2 (centres undefined) | 0.658%
Cc1ccc(S(=O)(=O)N(C)CC(N)=O)c(Cl)c1 | 5.79%
O=C(Nc1ccccc1OCC(F)F)N[C@@H]1C=C[C@H](CO)C1 | -7.14%
COc1ccc2cccc(CC(=O)NCCCc3n[nH]c(C)n3)c2c1 | -2.11%
CNC(=O)c1ccc(NC(=O)NC(C)c2cc(C)oc2C)cc1 (centres undefined) | -12.8%
CCC(NC(=O)c1cccc2[nH]ccc12)C(=O)N1CCOCC1 (centres undefined) | -4.1%
FC(F)(F)c1ccnc(N2CCCCCC2)c1 | 3.02%
O=C(CN1CCCS(=O)(=O)CC1)NCc1ccccc1F | 3.76%
O=C(NCc1nc2cc(F)ccc2[nH]1)c1ccc[nH]1 | 11.9%
COCC(C)NC(=O)CN1CCC(CO)CC1 (centres undefined) | -6.16%

SMILES | cytotoxicity at 10 µM
COc1ccc(CCN2CC(n3nc(C)cc3C)C2)cc1 | -9.12%
CN(Cc1nnc(C2CC2)n1C)S(=O)(=O)c1ccc(F)c(C#N)c1 | 18.4%
OC(CN1CCCCc2ccccc21)Cn1cccn1 (centres undefined) | 5.55%
CC(C)OCCN(Cc1cccc(O)c1)C1CCC(O)CC1 (centres undefined) | 5.81%
CN(Cc1ccc(Cl)s1)C(=O)c1cccc(OCC(N)=O)c1 | -1.61%
Cc1ccc(-n2nnc(CC(=O)N3CCSCC3)c2C)cc1 | -13.1%
Cc1oc(-c2ccsc2)nc1CC(=O)NCCS(C)(=O)=O | -8.6%
Cc1ccccc1-c1cc(NC(=O)CC(C)C)n(CCO)n1 | 7.47%
CC(C)Cc1noc(CN2CCN(C(=O)c3ccco3)CC2)n1 | -5.39%
CN1C(=O)C(c2cccnc2)CC12CCN(CCO)CC2 (centres undefined) | 3.55%
CCc1nn(C)c(Cl)c1CN1CCC(Cc2nncn2C)CC1 | -1.52%
CCc1cc(CN(C)C(=O)CN2CC(Cc3ccccc3)CC2=O)on1 (centres undefined) | -0.28%
COc1cccc2c(=O)n(Cc3cc(C4CC4)[nH]n3)cnc12 | 3.76%
CC(C)C[C@@H](CO)n1cc(-c2cnc(-c3ccco3)nc2)nn1 | -0.662%
CCN1CCCC(c2c(-c3ccccc3)ncn2CCCO)C1 (centres undefined) | -3.41%
CC(C)CCN(C)Cc1ccccc1-c1nc(C(C)C)cc(=O)[nH]1 | 5.46%
CNc1nc(N2CCC3(CCCNC3=O)C2)nc2c1CCC2 (centres undefined) | -4.95%
C[C@H](c1ccc(F)cc1)n1c(C2CCC2)n[nH]c1=O | -5.95%
CCc1cc(N(C)Cc2c(C)nn(C)c2C)n2nccc2n1 | 0.613%
CCCn1ccnc1CN1C[C@@H](NC(C)=O)[C@H](c2ccc(C)cc2)C1 | 1.9%
C[C@@H]1CN(C(=O)c2ccncc2)CC[C@@]1(O)C1CCOCC1 | 0.301%
COc1cccc(C(=O)N2CCc3c(nc(N)[nH]c3=O)C2)c1OC | -9.91%

SMILES | cytotoxicity at 10 µM
CN(C)c1ncc(-c2c(-c3ccccc3)ncn2C(CO)C(=O)O)cn1 (centres undefined) | 0.471%
Cc1ccc(NC(=O)c2cc3c(=O)n(C)c(=O)n(C)c3nc2C)cc1Cl | -7.15%
CN(C)C(=O)CCCNc1ncc2c(n1)CCN2c1ccccc1 | 2.29%
Cc1cc(N2CCC(O)(CN(C)C)C2)c2cc3c(cc2n1)OCO3 (centres undefined) | 45.4%
O=C(NC[C@]1(O)CN(Cc2ccccc2F)C[C@H]1O)c1ccccn1 | 1.15%
CCc1nccn1C1CCCN(C(=O)c2ccc3nnc(C)n3c2)C1 (centres undefined) | -8.95%
COc1cc(CCC(=O)NC2CCCN(C)C2)ccc1OCC(F)(F)F (centres undefined) | -4.54%
Cc1cnn(CC2CN(Cc3csc(C4CCCC4)n3)CCO2)c1 (centres undefined) | -5.47%
CCS(=O)(=O)N1CCC(NC(=O)c2cc(C(C)C)ccc2O)CC1 | -5.16%
Cc1cnn(CC2CCCCN2Cc2cnc(C)s2)c1 (centres undefined) | -11.3%
CC(=O)Nc1ccc(-n2cncn2)c(F)c1 | -11.3%
O=C(Cn1nc(-c2ccc(F)cc2)oc1=O)NCc1ccncc1 | -9.21%
CNS(=O)(=O)c1ccc(C(=O)NCCc2ccccn2)cc1 | -3.81%
CC(=O)N(Cc1noc(C)n1)C1CCN(Cc2cc(C)on2)C1 (centres undefined) | 4.38%
CC1CCCN(Cc2ccnc(-c3cccnc3)n2)C1 (centres undefined) | -6.57%
N#Cc1ccc(N2CCC3(CC2)COCCN3Cc2cccnc2)cc1 | -1.77%
CC(C)NC(=O)N1CCc2ncnc(-c3ccncc3)c2CC1 | -0.736%
O=C(c1ccco1)N1C[C@H]2CCCN(Cc3ccncc3)[C@H]2C1 | 0.361%
CCCS(=O)(=O)N1C[C@@H](OCc2ccncc2)[C@H]2OCCC[C@H]21 | 5.56%
CC1CCN(C(=O)[C@H]2C[C@@H]3CCN(CC4CCOCC4)C[C@H]3O2)CC1 | 5.35%
Cc1ccc(CN2CCC3(CCC3NC(=O)c3ccn(C)c3)CC2)s1 (centres undefined) | -151%
